Measured values collected from several papers.
Lines come from different studies, so protocols differ.
Target: Serine/threonine-protein kinase PAK 3 (PAK3, Homo sapiens, UniProt O75914)

SMILES	assay	conditions	quantity	result
CC(C)CC(=O)N1CCc2nc(-c3ccc(Br)cc3)nc(N(C)Cc3ccccc3)c2C1	cell-free assay, competition with immobilised ligand	0.1 µM	remaining binding	100%
COc1ccccc1N1CCN(c2ncnc3[nH]nc(Br)c23)CC1	enzyme activity, inhibitor	1 µM	inhibition	-12%
CCCS(=O)(=O)Nc1ccc(F)c(C(=O)c2c[nH]c3ncc(-c4ccc(Cl)cc4)cc23)c1F	enzyme activity, inhibitor	1 µM	inhibition	< 20%
COc1cc(Cl)c(C(=O)N[C@@H](CN[C@H]2CC[C@@H](N)CC2)Cc2ccc(C#N)cc2)cc1-c1ccc(CN[C@H](C)c2ccc(C)cc2)o1	enzyme activity, inhibitor	1 µM	remaining activity	101%
COc1cc2ncnc(Nc3ccc(Oc4ccccc4)cc3C)c2cc1OC	enzyme activity, inhibitor	1 µM	inhibition	3%
O=C(N[C@H]1CCCCC/C=C\C2C[C@@]2(C(=O)O)NC(=O)[C@@H]2C[C@@H](Oc3ccncc3)CN2C1=O)OC1CCCC1 (stereo partly shown)	binding, competition with immobilised ligand	1 µM	remaining binding	88%
Nc1ncnc2occ(-c3ccc(NC(=O)Nc4cc(C(F)(F)F)ccc4F)cc3)c12	cell-free assay, inhibitor	20 µM	remaining signal	14%
CNC(=O)Nc1ccc2c(c1)CC[C@@]21OC(=O)N(CC(=O)N(Cc2ccc(F)cc2)[C@@H](C)C(F)(F)F)C1=O	cell-free assay, competition with immobilised ligand	1 µM	remaining binding	91%
CC(C)(O)[C@H]1CC[C@H](Nc2ccc3ncc(-c4cccc(C(F)(F)F)c4)n3n2)CC1	enzyme activity, inhibitor	1 µM	remaining activity	94.2%
O=C(Nc1cccnn1)N1CC(C/C=C/c2cncc(Oc3ccc(C(F)(F)F)cn3)n2)C1	cell-free assay, competition with immobilised ligand	1 µM	remaining binding	100%
CN1CC(Oc2cnc(C#N)cc2-c2ccn3nc(NC(=O)C4CC4)cc3c2)C1	enzyme activity, inhibitor	1 µM	inhibition	-10%
Cc1ccc(Nc2nccc(N(C)c3ccc4c(C)n(C)nc4c3)n2)cc1S(N)(=O)=O	enzyme activity, inhibitor	10 µM	inhibition	61%
O=C(Nc1cnn(-c2csc(C(=O)NC3COC3)c2)c1)Nc1ccccc1Cl	enzyme activity, inhibitor	5 µM	remaining activity	97.4%
COc1cc2c(Nc3ccc(Br)cc3F)ncnc2cc1OCC1CCN(C)CC1	cell-free assay	0.5 µM	remaining signal	103%
CC(C)(C)c1nc2c(s1)c1nc(N)ncc1c1ccc(NS(=O)(=O)c3c(F)cccc3F)c(F)c12	enzyme activity, inhibitor, radiometric	1 µM	remaining activity	87%
Clc1ccc(Nc2nnc(Cc3ccncc3)c3ccccc23)cc1	cell-free assay	0.5 µM	remaining signal	107%
Cc1ccc(C(=O)Nc2ccc(CN3CCN(C)CC3)c(C(F)(F)F)c2)cc1C#Cc1cnc2cccnn12	enzyme activity, inhibitor	23.5 nM	remaining activity	3.6%
C[S+]([O-])c1ccc(-c2nc(-c3ccncc3)c(-c3ccc(F)cc3)[nH]2)cc1 (stereo not shown)	cell-free assay	0.5 µM	remaining signal	102%
CCCOc1ccc([C@H]2[C@H](C(=O)O)[C@@H](c3ccc4c(c3)OCO4)CN2CC(=O)Nc2c(CC)cccc2CC)cc1	cell-free assay, competition with immobilised ligand	1 µM	remaining binding	100%
